# Shown are actives, neighbours in structure and some others; about 2.2% of the full set was active somewhere.
# Exocytosis inh = blocks lytic granule exocytosis. hit rate 0.66% among 360,000. AID 651702. inhibition, % at 10 µM. TALL-104 LAMP-1 surface exposure, flow cytometry; cells stimulated with thapsigargin and PMA;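 active means inhibition above about 55%, limit read from the data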
# PfG6PD inh = PfG6PD (Plasmodium falciparum) enzyme inhibition. inhibition, % at 20 µM. PfGluPho enzyme, NADPH resazurin-diaphorase fluorescence. hit rate 0.78% among 350,000;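 active means inhibition reaching at least a set limit at 20 µM in the primary screen, cut at about 59% in these data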;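 further: 0% = DMSO wells with substrate and 100% = DMSO wells lacking glucose-6-phosphate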
# ABHD5 PLIN5 PPI = blocks binding of human ABHD5 to perilipin-5 | Split G. princeps luciferase complementation, luminescence, 4 h | inhibition, % at 4 µM | hit rate 0.78% among 360,000 | AID 602281 | Q00G26+Q8WTS1;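 active means inhibition above the mean inhibition across every tested compound plus 3 SD, cut at about 22% in these data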;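 further: 0% = DMSO only wells and the 100% control is not disclosed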
# Target sequence (Q00G26 whole entry, looked up): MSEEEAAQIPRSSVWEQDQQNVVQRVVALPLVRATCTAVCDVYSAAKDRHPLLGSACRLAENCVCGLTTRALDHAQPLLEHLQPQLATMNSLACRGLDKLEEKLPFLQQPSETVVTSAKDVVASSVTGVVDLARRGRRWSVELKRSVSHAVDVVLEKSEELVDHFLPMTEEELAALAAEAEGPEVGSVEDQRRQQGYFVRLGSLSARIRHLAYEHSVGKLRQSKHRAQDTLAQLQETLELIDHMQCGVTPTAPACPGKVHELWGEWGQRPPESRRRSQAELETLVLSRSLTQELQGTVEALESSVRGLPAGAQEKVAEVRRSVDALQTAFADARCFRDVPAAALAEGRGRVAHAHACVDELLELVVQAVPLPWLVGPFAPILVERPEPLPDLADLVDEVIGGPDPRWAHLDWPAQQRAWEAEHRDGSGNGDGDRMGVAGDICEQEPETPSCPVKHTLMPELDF
# Target sequence (Q8WTS1 whole entry, looked up): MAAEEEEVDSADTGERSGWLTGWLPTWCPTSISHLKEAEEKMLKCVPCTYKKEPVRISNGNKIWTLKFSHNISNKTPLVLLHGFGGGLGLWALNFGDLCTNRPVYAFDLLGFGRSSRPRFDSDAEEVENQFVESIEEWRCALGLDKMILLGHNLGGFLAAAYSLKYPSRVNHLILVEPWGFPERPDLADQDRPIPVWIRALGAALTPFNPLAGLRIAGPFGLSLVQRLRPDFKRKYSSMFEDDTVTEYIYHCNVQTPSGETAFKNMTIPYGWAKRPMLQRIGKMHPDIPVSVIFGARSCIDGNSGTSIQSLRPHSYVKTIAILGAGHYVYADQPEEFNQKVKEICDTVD
# HKDC1 inhibitor = inhibitors of human hexokinase HKDC1; inhibition, % at 20 µM; hit rate 0.16% among 340,000; recombinant HKDC1, G6PDH/diaphorase resazurin coupled fluorescence; Q2TB90;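 active means inhibition above about 35% when tested at 20 µM, limit read from the data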;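 further: plate controls were DMSO wells with enzyme for no effect and DMSO wells lacking enzyme for full effect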
#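 Assay system: in-house recombinant HK5 (HKDC1) enzyme. Input: HKDC1 at 5 µg/mL. Medium: Tris pH 8.0 buffer with MgCl2, Tween-20, BSA, BME. Dosing: single 20 µM dose. Schedule: 90 min reaction incubation at room temperature, dark. Signal: resazurin-to-resorufin fluorescence via G6PDH and diaphorase coupling, 525/613 nm. Controls: DMSO-enzyme wells negative, buffer-substituted wells positive.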
# PfG6PD confirm = confirmation of Plasmodium falciparum G6PD inhibitors | shares compounds with PfG6PD inh | recombinant PfGluPho, NADPH-diaphorase-resazurin fluorescence | AID 504753 | hit rate 34% among 2,400 | inhibition, % at 20 µM;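 active means inhibition of at least 50% at 20 µM in any single replicate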;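 further: 0% = DMSO with substrate and 100% = DMSO lacking glucose-6-phosphate substrate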
# Diaph ctr 10uM = counter-screen for P. falciparum G6PD inhibitors: diaphorase inhibitors, oxidizers | inhibition, % at 20 µM | AID 504862 | shares compounds with PfG6PD inh | hit rate 39% among 820 | diaphorase-coupled resazurin reduction, fluorescence, NADPH 10 uM;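 active means average inhibition reaching 50% or more with the compound at 20 µM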;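 further: resorufin red fluorescence formed as diaphorase reduces resazurin using NADPH; 0% = DMSO with enzyme and 100% = DMSO without enzyme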
# Diaphorase 30uM = diaphorase inhibition or oxidation at 30 uM NADPH; shares compounds with PfG6PD inh; inhibition, % at 20 µM; hit rate 29% among 820; Diaphorase/resazurin coupled assay, resorufin fluorescence;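 active means inhibition averaging 50% or more, tested at 20 µM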;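 further: 0% = DMSO with enzyme and 100% = DMSO wells lacking diaphorase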
# Starred values were filed as active, the others as inactive; x = no result shown.
SMILES,Exocytosis inh,PfG6PD inh,ABHD5 PLIN5 PPI,HKDC1 inhibitor,PfG6PD confirm,Diaph ctr 10uM,Diaphorase 30uM
Cc1ccc(C(=O)CC(C(=O)O)n2cncn2)cc1 (configuration not stated),4,-4,2,-5,x,x,x
Cc1noc(C)c1S(=O)(=O)N(C)C[C@H]1Oc2ccc(NC(=O)NC3CCCCC3)cc2C(=O)N([C@H](C)CO)C[C@@H]1C,-3,-11,-8,2,x,x,x
CC[C@@]12C(=O)N(c3ccc(C)cc3)C(=O)N1[C@H](c1ccc(Br)cc1)[C@@H]1C(=O)N(C(C)(C)C)C(=O)[C@@H]12,0,7,-8,2,x,x,x
C[C@H](CO)N1C[C@H](C)[C@H](CN(C)S(=O)(=O)c2ccc3ccccc3c2)OCc2cnnn2CCCC1=O,-7,-7,2,x,x,x,x
COc1ccc(F)cc1S(=O)(=O)NCC(=O)NCc1cc(=O)n(C)c(=O)n1C,2,-11,-2,0,x,x,x
Cc1ccc(C)c(CSC2=NCCN2S(=O)(=O)c2ccccc2)c1,8,62*,-14,4,-3,x,x
CN1CCSc2ccc(C(=O)NCc3cccc(F)c3)cc21,-1,69*,5,2,-20,x,x
Nc1c(C(=O)N2CCCCC2)sc(=S)n1-c1ccccc1,5,79*,-6,-22,35,x,x
COCCNC(=O)c1ccccc1NC(=O)CSc1ccc(C)cc1,1,-18,16,-6,x,x,x
CC1(OC(=O)C2CCCC2)C(=O)C=C2C=C(c3ccsc3)N(CC3CC3)C=C2C1=O (configuration not stated),3,68*,-5,21,50*,12,14
[O-]/[N+](=C\c1ccncc1)c1ccccc1,-2,74*,-12,-4,52*,35,9
C=CCSc1nnc(NC(=O)c2ccc(N3CCCC3=O)cc2)s1,2,-10,4,3,x,x,x
Cc1cc(C)cc(C(=O)Nc2ccc(N3CCN(C(=O)c4ccco4)CC3)cc2)c1,46,-6,9,-3,x,x,x
Cc1cccc(C(=O)Nc2ccc(C(=O)c3ccncc3)cc2)c1,-2,64*,6,x,10,x,x
CCN1CCN(C(=O)C(C)Sc2nc3nc(C)cc(C)n3n2)CC1 (configuration not stated),0,2,4,-7,x,x,x
CC(=O)c1cccc(NC(=O)c2ccc(-c3ccccc3[N+](=O)[O-])o2)c1,-3,61*,6,7,22,x,x
COc1ccc(NCc2cc3cc(OC)ccc3[nH]c2=O)cc1,0,73*,0,5,26,x,x
Cc1onc(-c2ccccc2)c1C(=O)N/N=C(\N)COc1ccc(Cl)cc1,0,-23,6,-23,x,x,x
CCN1/C(=C/C(=O)c2ccco2)Sc2ccccc21,2,77*,-2,3,34,x,x
COc1ccc(OCC(=O)Nc2ccc(NC(=O)c3ccccc3Cl)c(OC)c2)cc1,3,1,-5,1,x,x,x
CCCC(CCC(=O)Nc1ccn(-c2ccccc2)n1)C(=O)O (configuration not stated),-10,-3,4,-3,x,x,x
Cc1ccc2nc(-c3ccc4c(c3)OCCO4)cn2c1,18,109*,0,3,58*,74*,61*
COc1ccc(C(C)=O)c(OCC(=O)NCCC2=CCCCC2)c1,-6,65*,4,x,44,x,x
O=C(CN1c2cccc3cccc(c23)S1(=O)=O)N1CCN(c2ccccc2)CC1,4,-15,-3,7,x,x,x
O=C(N/N=C/c1cc2c(cc1[N+](=O)[O-])OCO2)c1ccccn1,2,72*,11,-1,20,x,x
SMILES,Exocytosis inh,PfG6PD inh,ABHD5 PLIN5 PPI,HKDC1 inhibitor,PfG6PD confirm,Diaph ctr 10uM,Diaphorase 30uM
CCOC(=O)N1CCN(C(=O)Nc2ccc3oc(C)nc3c2)CC1,1,62*,-19,-6,-4,x,x
Cc1ccc(NC(=O)c2ccc(Cl)c(N3C(=O)C=CC3=O)c2)cc1,40,100*,39*,2,100*,-22,-7
C[C@H](CO)N1C[C@H](C)[C@@H](CN(C)C(=O)Nc2ccc(C(F)(F)F)cc2)Oc2c(cccc2N(C)C)C1=O,-7,82*,1,-1,64*,54*,48
COc1cc(SC)ccc1C(=O)Nc1ccc(C)cc1C,1,24,x,5,x,x,x
O=C(COc1cccnc1[N+](=O)[O-])N1N=C(c2ccc(Cl)cc2)CC1c1ccco1 (configuration not stated),0,7,5,0,x,x,x
COc1ccc(CCn2c(NN=C3CCCCC3)nc3c2c(=O)[nH]c(=O)n3C)cc1,-6,106*,-2,11,81*,-8,-5
C=CCc1c(C)[nH]c2c(OC)cccc2c1=S,-1,62*,-7,-5,36,x,x
COc1ccc(OCC(=O)N2CCCC(Nc3ccc(C)c(C)c3)C2)cc1 (configuration not stated),0,12,5,x,x,x,x
COc1ccc(CCNC(=O)c2cccc(S(=O)(=O)N3CCc4ccccc4C3)c2)cc1,0,1,0,-2,x,x,x
COc1ccccc1Nc1nnc(SCc2cc(=O)n3cc(C)ccc3n2)s1,-4,69*,2,1,45,x,x
Cc1cccc(C(=O)Nc2nnc(S(=O)(=O)N3CCC(C)CC3)s2)c1,-2,70*,-1,1,23,x,x
CCOC(=O)/C(C#N)=C/C1=C(N2CCOCC2)CC(C)(C)OC1,2,-5,8,-9,x,x,x
O=C(O)c1cccc(-n2cccc2/C=C2/NC(=O)N(c3cccc(Cl)c3)C2=O)c1,0,-14,10,2,x,x,x
Cc1cc(C)cc(OCC(=O)N2CCN(c3ncccn3)CC2)c1,-32,9,-6,-5,x,x,x
Cc1ccc2cc(CCNC(=O)c3cccc([N+](=O)[O-])c3)c(=O)[nH]c2c1,-4,-25,-4,5,x,x,x
COC(=O)c1ccc(CCc2cc(O)ccc2O)cc1,-3,59,42*,27,10,x,x
CC1(C)Cc2c(sc3nc4n(-c5ccccc5)c(=O)c(CCC(=O)O)nn4c(=O)c23)CO1,-3,104*,-4,-17,91*,47,6
CCOC(=O)c1c(C)[nH]c(C)c1C(=O)COC(=O)/C=C/c1ccco1,-1,82*,7,9,67*,74*,57*
O=C(CCS(=O)(=O)c1ccc(F)cc1)Nc1nc(-c2ccncc2)cs1,-3,61*,-5,2,12,x,x
COc1cc(CNc2ncnc3c2ncn3[C@H]2CN(Cc3cccc4ccccc34)C[C@@H](CO)O2)cc(OC)c1OC,17,x,10,x,x,x,x
Nc1nc2ccc(Cl)cc2cc1C(=O)NC1CC1,-10,x,-11,x,x,x,x
CCCNC(=O)C1(C)CCCN(Cc2ccc(-c3ccccc3)cc2)C1 (configuration not stated),2,x,8,x,x,x,x
COc1ccccc1/C=C/C=C1\Oc2c(ccc(O)c2CN2CCN(CCO)CC2)C1=O,16,16,21,-9,x,x,x
COc1ccc(-c2cn3c(C)c(C(=O)N4CCCc5ccccc54)sc3n2)cc1,-13,39,2,4,x,x,x

# Assay outcomes deposited in PubChem by several laboratories.
